The test system of the experiment is T. cruzi CAI/72 in BESM cells, trypomastigote emergence microscopy. The experiment is described as follows: T. cruzi re-emergence after compound removal – imaging, CAI/72 strain, BESM host cells, 20-day treatment, mechanism study for T. cruzi inhibitor project, late-stage follow-up (AID 651877). To be noted: stronger effect = higher value. Put shortly: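 Evaluation – trypomastigote emergence timing, absence indicating cure, delay indicating static effect · Test system – BESM cells infected with T. cruzi CAI/72 · Detection – daily light microscopy of trypomastigote emergence · Incubation – 20-day dosing every other day, then 38-day withdrawal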

Turning to `C[C@@H]1CN([C@@H](C)CO)C(=O)c2cccc(NC(=O)c3ccncc3)c2O[C@H]1CN(C)Cc1cccc(Cl)c1`, the normalised slope vs benznidazole is 6. The compound also displayed a day of emergence (at 0.25 µM) of 4 days. The day of emergence (at 0.74 µM) stood at 17 days. Further, the day of emergence (at 2.2 µM) worked out at 18 days.
On to `C[C@H](CO)N1C[C@H](C)[C@H](CN(C)Cc2ccc(Oc3ccccc3)cc2)Oc2c(NC(=O)c3ccncc3)cccc2C1=O`, for which the normalised slope vs benznidazole was 70. This compound also yielded a day of emergence (at 0.25 µM) of 4 days.
In the case of `C[C@@H]1CN([C@@H](C)CO)C(=O)c2cccc(NC(=O)c3ccncc3)c2O[C@H]1CN(C)Cc1ccc(Oc2ccccc2)cc1`, the normalised slope vs benznidazole is 20. This compound also gave a day of emergence (at 0.25 µM) of 4 days. In addition, the day of emergence (at 0.74 µM) was greater than 37 days.
`C[C@H]1CN([C@@H](C)CO)C(=O)c2cccc(NC(=O)c3ccncc3)c2O[C@@H]1CN(C)Cc1ccc(Oc2ccccc2)cc1`: the normalised slope vs benznidazole is 70. Besides, the day of emergence (at 0.25 µM) was 4 days.
The like results for `C[C@H]1CN([C@@H](C)CO)C(=O)c2cccc(NC(=O)c3ccncc3)c2O[C@H]1CN(C)Cc1ccc(Oc2ccccc2)cc1` were, in that order, 70 and 4 days.
Turning to `C[C@@H]1CN([C@@H](C)CO)C(=O)c2cccc(NC(=O)c3ccncc3)c2O[C@H]1CN(C)Cc1ccc(Cl)cc1`, the normalised slope vs benznidazole was 6. Also, the day of emergence (at 0.25 µM) worked out at 4 days. This compound returned a day of emergence (at 0.74 µM) of 15 days. The day of emergence (at 2.2 µM) turned out to be 17 days.
On to `C[C@@H]1CN([C@H](C)CO)C(=O)c2cccc(NC(=O)c3ccncc3)c2O[C@H]1CN(C)Cc1ccccc1`, for which the normalised slope vs benznidazole is 70. For the same compound, under “at 0.25 µM”, the day of emergence is 4 days.
As for `C[C@@H]1CN([C@H](C)CO)C(=O)c2cccc(NC(=O)c3ccncc3)c2O[C@H]1CN(C)Cc1ccc(Oc2ccccc2)cc1`, the normalised slope vs benznidazole is 5.6. Where the note is “at 0.25 µM”, this compound came in with a day of emergence of 4 days. The compound further yielded a day of emergence (at 0.74 µM) of 30 days. The day of emergence (at 2.2 µM) is greater than 37 days.
Turning to `CC(C)N1C[C@@H](C)[C@H](CN(C)Cc2cccc(Oc3ccccc3)c2)Oc2c(NC(=O)c3ccncc3)cccc2C1=O`, the normalised slope vs benznidazole is 66. The compound also showed a day of emergence (at 0.25 µM) of 18 days.
As for `O=C(Cn1ccnc1[N+](=O)[O-])NCc1ccccc1`, the normalised slope vs benznidazole is 8. For the setting “at 0.25 µM”, this compound gave a day of emergence of -14 days. Also, the day of emergence (at 0.74 µM) came out at 1 days. Further, the day of emergence (at 2.2 µM) turned out to be 6 days.
